From ChEMBL document CHEMBL1932971, “Synthesis of uriedo and thiouriedo derivatives of peptide conjugated heterocycles - A new class of promising antimicrobials” (2012) come the findings set out here.

Molecules are shown by their SMILES. Numbered stars: 1 amine (or outer) side, 2 acyl side, 3 side chain; on linkers, the order of the positions; unused ones are H or OH. Peptide text beside a SMILES is read from it. * marks the point of attachment. Piperazinyl(4-(2,3-Cl2Ph)) = Clc1cccc(N2CCN(*)CC2)c1Cl; Thiocarbamoyl(N-4-ClPh) = S=C(Nc1ccc(Cl)cc1)*; Thiocarbamoyl(4-MeOPh) = COc1ccc(NC(=S)*)cc1; NH(4-MeO-phenyl) = COc1ccc(N*)cc1; NH(4-Cl-phenyl) = Clc1ccc(N*)cc1; X1 = Fc1ccc2c(C3CCN(*)CC3)noc2c1; CO = O=C([*:1])[*:2]

Assay type in all cases: functional
Settings in all cases: read-out: DIZ

Test [1] concerns Escherichia coli. As to the kind of experiment: Antibacterial activity against Escherichia coli at 30 ug/ml after 24 hrs by agar well diffusion method. In short, it runs like this:
(§1)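 Agar well diffusion. Inocula were grown in nutrient broth at 37 °C for 24 h, then subcultured in nutrient broth at room temperature. Compounds were made as a 1 mg/mL DMSO stock and diluted to 30 µg/mL final. Nutrient agar plates were spread-inoculated and 6 mm wells each got 0.1 mL. Controls were amoxicillin (reference) and DMSO (negative). Incubation was 24 h at 37 °C. Inhibition zone was measured in mm as the mean of three determinations.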
On the technique in general: A growth-free zone around the sample is the usual read-out of agar diffusion tests.

For test [2], the system named is Xanthomonas oryzae. As to the kind of experiment: Antibacterial activity against Xanthomonas oryzae at 30 ug/ml after 24 hrs by agar well diffusion method.
The subject of test [3] is Klebsiella pneumoniae. As to the kind of experiment: Antibacterial activity against Klebsiella pneumoniae at 30 ug/ml after 24 hrs by agar well diffusion method. In short, it runs like this:
as §1

For test [4], the system named is Staphylococcus aureus. As to the kind of experiment: Antibacterial activity against coagulase-positive Staphylococcus aureus at 30 ug/ml after 24 hrs by agar well diffusion method. In short, it runs like this: as §1
Test [5] has as its system Aspergillus niger. As to the kind of experiment: Antifungal activity against Aspergillus niger at 30 ug/ml after 72 hrs by agar well diffusion method. The procedure, abridged: (§2)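 Fungal well diffusion. Inocula were subcultured in nutrient broth for one day, then spread on solidified medium. Compounds were made as a 1 mg/mL DMSO stock and diluted to 30 µg/mL final. Each 6 mm well got 0.1 mL. Controls were bavistin (reference) and DMSO (negative). Plates stood for 3 days at room temperature. Inhibition zone was measured in mm as the mean of three determinations.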

In test [6] the test system is Aspergillus flavus. As to the kind of experiment: Antifungal activity against Aspergillus flavus at 30 ug/ml after 72 hrs by agar well diffusion method. The procedure, abridged:
as §2

Test [7] concerns Fusarium oxysporum. As to the kind of experiment: Antifungal activity against Fusarium oxysporum at 30 ug/ml after 72 hrs by agar well diffusion method. In short, it runs like this: as §2

In the case of `COc1ccc(NC(=O)NCC(=O)NCC(=O)N[C@@H](Cc2ccccc2)C(=O)N2CCC[C@H]2C(=O)N2CCN(c3cccc(Cl)c3Cl)CC2)cc1` ({NH(4-MeO-phenyl)-CO}-GGFP-{Piperazinyl(4-(2,3-Cl2Ph))}), the zone of inhibition at 30 µg/mL in test [1] was 25 mm; in test [2], 23 mm; in test [3], 18 mm; in test [4], 16 mm; in test [5] it was 26 mm; in test [6], 19 mm. In addition, the zone of inhibition at 30 µg/mL in test [7] was determined as 22 mm.
Take `COc1ccc(NC(=S)NCC(=O)N[C@@H](Cc2ccccc2)C(=O)NCC(=O)N[C@@H](Cc2ccccc2)C(=O)N2CCC[C@H]2C(=O)N2CCC(c3noc4cc(F)ccc34)CC2)cc1` ({Thiocarbamoyl(4-MeOPh)}-GFGFP-X1): the zone of inhibition at 30 µg/mL in test [1] amounted to 31 mm; in test [2], 31 mm; in test [3], 31 mm; in test [4], 29 mm; in test [5], 36 mm; in test [6] it was 30 mm. Besides, the zone of inhibition at 30 µg/mL in test [7] worked out at 33 mm.
In the case of `COc1ccc(NC(=O)NCC(=O)N[C@@H](Cc2ccccc2)C(=O)NCC(=O)N[C@@H](Cc2ccccc2)C(=O)N2CCC[C@H]2C(=O)N2CCC(c3noc4cc(F)ccc34)CC2)cc1` ({NH(4-MeO-phenyl)-CO}-GFGFP-X1), the zone of inhibition at 30 µg/mL in test [1] was 30 mm; in test [2], 30 mm; in test [3], 30 mm; in test [4], 28 mm; in test [5] it was 35 mm; in test [6], 29 mm. The zone of inhibition at 30 µg/mL in test [7] was determined as 32 mm.
`O=C(CNC(=O)Nc1ccc(Cl)cc1)NCC(=O)N[C@@H](Cc1ccccc1)C(=O)N1CCC[C@H]1C(=O)N1CCC(c2noc3cc(F)ccc23)CC1` ({NH(4-Cl-phenyl)-CO}-GGFP-X1): the zone of inhibition at 30 µg/mL was found to be 28 mm in test [1]; 25 mm in test [2]; 23 mm in test [3]; 21 mm in test [4]; 31 mm in test [5]; 26 mm in test [6]. Moreover, the zone of inhibition at 30 µg/mL in test [7] is 28 mm.
Consider `O=C(CNC(=O)Nc1ccc(Cl)cc1)NCC(=O)N[C@@H](Cc1ccccc1)C(=O)N1CCC[C@H]1C(=O)N1CCN(c2cccc(Cl)c2Cl)CC1` ({NH(4-Cl-phenyl)-CO}-GGFP-{Piperazinyl(4-(2,3-Cl2Ph))}), for which the zone of inhibition at 30 µg/mL in test [1] was determined as 27 mm; in test [2] it was 24 mm; in test [3], 22 mm; in test [4] it was 20 mm; in test [5], 30 mm; in test [6], 25 mm. Besides, the zone of inhibition at 30 µg/mL in test [7] came out at 27 mm.
For the molecule `CC[C@H](C)[C@H](NC(=O)CNC(=O)CNC(=S)Nc1ccc(Cl)cc1)C(=O)N1CCC[C@H]1C(=O)N1CCC(c2noc3cc(F)ccc23)CC1` ({Thiocarbamoyl(N-4-ClPh)}-GGIP-X1), the zone of inhibition at 30 µg/mL in test [1] came to 28 mm; in test [2] it was 25 mm; in test [3], 21 mm; in test [4], 21 mm; in test [5], 29 mm; in test [6], 27 mm. The zone of inhibition at 30 µg/mL in test [7] is 29 mm.
In the case of `O=C([C@H](Cc1c[nH]c2ccccc12)NC(=S)Nc1ccccc1F)N1CCC(c2noc3cc(F)ccc23)CC1`, the zone of inhibition at 30 µg/mL in test [1] came to 13 mm; in test [2], 12 mm; in test [3] it was 9 mm; in test [4], 9 mm; in test [5] it was 13 mm; in test [6], 10 mm. For the same molecule, the zone of inhibition at 30 µg/mL in test [7] stood at 7 mm.
Regarding `COc1ccc(NC(=S)NCC(=O)N[C@@H](Cc2ccccc2)C(=O)NCC(=O)N[C@@H](Cc2ccccc2)C(=O)N2CCC[C@H]2C(=O)N2CCN(c3cccc(Cl)c3Cl)CC2)cc1` ({Thiocarbamoyl(4-MeOPh)}-GFGFP-{Piperazinyl(4-(2,3-Cl2Ph))}), the zone of inhibition at 30 µg/mL in test [1] was found to be 29 mm; in test [2] it was 28 mm; in test [3], 29 mm; in test [4], 26 mm; in test [5], 32 mm; in test [6] it was 28 mm. For the same molecule, the zone of inhibition at 30 µg/mL in test [7] is 29 mm.
For the molecule `CC[C@H](C)[C@H](NC(=O)CNC(=O)CNC(=O)Nc1ccc(Cl)cc1)C(=O)N1CCC[C@H]1C(=O)N1CCC(c2noc3cc(F)ccc23)CC1` ({NH(4-Cl-phenyl)-CO}-GGIP-X1), the zone of inhibition at 30 µg/mL in test [1] turned out to be 26 mm; in test [2], 22 mm; in test [3], 18 mm; in test [4] it was 19 mm; in test [5] it was 27 mm; in test [6] it was 24 mm. In addition, in test [7], the zone of inhibition at 30 µg/mL is 26 mm.
Regarding `COc1ccc(NC(=S)NCC(=O)NCC(=O)N[C@@H](Cc2ccccc2)C(=O)N2CCC[C@H]2C(=O)N2CCN(c3cccc(Cl)c3Cl)CC2)cc1` ({Thiocarbamoyl(4-MeOPh)}-GGFP-{Piperazinyl(4-(2,3-Cl2Ph))}), the zone of inhibition at 30 µg/mL in test [1] is 23 mm; in test [2] it was 21 mm; in test [3] it was 20 mm; in test [4], 18 mm; in test [5], 29 mm; in test [6] it was 22 mm. Moreover, the zone of inhibition at 30 µg/mL in test [7] came to 24 mm.
Regarding `O=C([C@H](Cc1c[nH]c2ccccc12)NC(=S)Nc1ccccc1F)N1CCN(c2cccc(Cl)c2Cl)CC1`, the zone of inhibition at 30 µg/mL in test [1] amounted to 10 mm; in test [2], 10 mm; in test [3], 11 mm; in test [4], 12 mm; in test [5] it was 11 mm; in test [6], 12 mm. Besides, the zone of inhibition at 30 µg/mL in test [7] was 6 mm.
`COc1ccc(NC(=O)NCC(=O)N[C@H](C(=O)NCC(=O)N[C@H](C(=O)N2CCC[C@H]2C(=O)N2CCC(c3noc4cc(F)ccc34)CC2)C(C)C)C(C)C)cc1` ({NH(4-MeO-phenyl)-CO}-GVGVP-X1): the zone of inhibition at 30 µg/mL in test [1] worked out at 26 mm; in test [2], 33 mm; in test [3], 27 mm; in test [4], 23 mm; in test [5] it was 30 mm; in test [6], 27 mm. Besides, the zone of inhibition at 30 µg/mL in test [7] was 27 mm.
On to `O=C(Nc1ccccc1F)N[C@@H](Cc1c[nH]c2ccccc12)C(=O)N1CCN(c2cccc(Cl)c2Cl)CC1`, for which the zone of inhibition at 30 µg/mL in test [1] came out at 9 mm; in test [2], 9 mm; in test [3], 10 mm; in test [4], 11 mm; in test [5] it was 10 mm; in test [6], 11 mm. In test [7], the zone of inhibition at 30 µg/mL worked out at 7 mm.
Turning to `COc1ccc(NC(=S)NCC(=O)N[C@H](C(=O)NCC(=O)N[C@H](C(=O)N2CCC[C@H]2C(=O)N2CCN(c3cccc(Cl)c3Cl)CC2)C(C)C)C(C)C)cc1` ({Thiocarbamoyl(4-MeOPh)}-GVGVP-{Piperazinyl(4-(2,3-Cl2Ph))}), the zone of inhibition at 30 µg/mL in test [1] worked out at 27 mm; in test [2] it was 26 mm; in test [3], 22 mm; in test [4], 22 mm; in test [5], 29 mm; in test [6], 23 mm. In addition, the zone of inhibition at 30 µg/mL in test [7] turned out to be 24 mm.
Turning to `CC[C@H](C)[C@H](NC(=O)CNC(=O)CNC(=S)Nc1ccc(Cl)cc1)C(=O)N1CCC[C@H]1C(=O)N1CCN(c2cccc(Cl)c2Cl)CC1` ({Thiocarbamoyl(N-4-ClPh)}-GGIP-{Piperazinyl(4-(2,3-Cl2Ph))}), the zone of inhibition at 30 µg/mL in test [1] was 27 mm; in test [2], 24 mm; in test [3], 20 mm; in test [4], 22 mm; in test [5], 28 mm; in test [6] it was 26 mm. The zone of inhibition at 30 µg/mL in test [7] amounted to 28 mm.
In the case of `CC[C@H](C)[C@H](NC(=O)CNC(=O)CNC(=O)Nc1ccc(OC)cc1)C(=O)N1CCC[C@H]1C(=O)N1CCC(c2noc3cc(F)ccc23)CC1` ({NH(4-MeO-phenyl)-CO}-GGIP-X1), the zone of inhibition at 30 µg/mL was found to be 22 mm in test [1]; 17 mm in test [2]; 16 mm in test [3]; 14 mm in test [4]; 23 mm in test [5]; 19 mm in test [6]. Besides, in test [7], the zone of inhibition at 30 µg/mL stood at 21 mm.
`COc1ccc(NC(=S)NCC(=O)N[C@H](C(=O)NCC(=O)N[C@H](C(=O)N2CCC[C@H]2C(=O)N2CCC(c3noc4cc(F)ccc34)CC2)C(C)C)C(C)C)cc1` ({Thiocarbamoyl(4-MeOPh)}-GVGVP-X1): the zone of inhibition at 30 µg/mL in test [1] worked out at 28 mm; in test [2], 28 mm; in test [3] it was 26 mm; in test [4] it was 24 mm; in test [5], 31 mm; in test [6], 26 mm. The zone of inhibition at 30 µg/mL in test [7] amounted to 26 mm.
